This note sets out measurements from ChEMBL document CHEMBL4414599, “Selective Phenylimidazole-Based Inhibitors of the Mycobacterium tuberculosis Proteasome” (J Med Chem, 2019).

Molecules are shown by their SMILES. pIC50: −log10 of the molar value.

Data set [1] is described as follows: Solubility of the compound. It counts as physicochemical.
The target in data set [2] is T1, Proteasome subunit beta type-8 (Homo sapiens, UniProt P28062).
T1 sequence (P28062 whole entry): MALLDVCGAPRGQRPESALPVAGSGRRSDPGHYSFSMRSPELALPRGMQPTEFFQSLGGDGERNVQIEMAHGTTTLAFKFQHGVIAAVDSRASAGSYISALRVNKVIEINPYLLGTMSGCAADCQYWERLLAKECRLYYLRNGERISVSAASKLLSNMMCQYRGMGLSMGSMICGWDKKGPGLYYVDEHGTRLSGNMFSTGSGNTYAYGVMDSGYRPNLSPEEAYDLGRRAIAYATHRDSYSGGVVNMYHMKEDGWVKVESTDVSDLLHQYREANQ
As to the kind of experiment: Inhibition of human 20S proteasome subunit beta-5i using Ac-ANW-AMC as substrate and measured every 30 secs for 30 mins by microtiter plate assay. The following applies: for inhibition (INH): human, 0.5 h. In short, it runs like this:
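Human immunoproteasome (i-20S) run in HEPES pH 7.5 buffer with EDTA and BSA, substrate Ac-ANW-AMC at 15 µM, 25 °C. Inhibitor given as a three-fold dilution series, DMSO under 0.5% final. Fluorescence 340/460 nm followed every 30 s for 30 min. IC50 fitted from rates against log inhibitor concentration; triplicate, at least three independent experiments.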

Data set [3] addresses T2, Proteasome Macropain subunit MB1 (Homo sapiens, UniProt P28074).
T2 sequence (P28074 whole entry): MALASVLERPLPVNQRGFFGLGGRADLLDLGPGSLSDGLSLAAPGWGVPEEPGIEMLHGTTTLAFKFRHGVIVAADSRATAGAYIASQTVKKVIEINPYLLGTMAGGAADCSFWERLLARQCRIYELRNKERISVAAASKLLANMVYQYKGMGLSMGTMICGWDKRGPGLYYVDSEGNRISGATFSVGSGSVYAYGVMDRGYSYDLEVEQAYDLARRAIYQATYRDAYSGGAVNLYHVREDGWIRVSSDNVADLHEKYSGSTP
As to the kind of experiment: Inhibition of human 20S proteasome beta-5c subunit using Suc-LLVY-AMC as substrate and measured every 30 secs for 30 mins by microtiter plate assay. Conditions: for inhibition (INH): human, 0.5 h. In outline: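 Human constitutive 20S, purchased, 0.8 nM in the enzyme solution. Buffer: 20 mM HEPES pH 7.5, 0.5 mM EDTA, 0.1 mg/mL BSA, 0.02% SDS. Suc-LLVY-AMC at 25 µM final, 25 °C, three-fold inhibitor dilutions. Fluorescence 340/460 nm read every 30 s for 30 min. IC50 from a log-concentration rate fit against negative and positive controls; triplicate, at least three independent experiments.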

What is called pIC50 is the IC50 on a negative log10 scale, so that one unit is a factor of ten.

Consider `Cc1cc(C(=O)N[C@@H](CC(=O)N2CCCC[C@@H]2C)C(=O)N[C@@H](C)C(=O)NCc2ccc(F)cc2F)no1`, for which the solubility result in data set [1] was “Soluble”. Besides, in data set [2], the pIC50 was 7.59 and the “inhibition (INH)” value was “Dose-dependent effect”. Moreover, in data set [3], the pIC50 was 5.85 and the “inhibition (INH)” value is “Dose-dependent effect”.
For `COc1ccccc1CNC(=O)[C@H](C)NC(=O)[C@H](CC(=O)N1CCC[C@@H]1c1ccccc1)NC(=O)c1cc(C)on1`, in data set [2], the pIC50 is below 4.00 and the “inhibition (INH)” value is on record as “Dose-dependent effect”. Moreover, in data set [3], the negative-log IC50 (pIC50) was below 4.00 and the “inhibition (INH)” value was “Dose-dependent effect”.
`Cc1cc(C(=O)N[C@@H](CC(=O)N2CCC[C@@H]2c2ccccc2)C(=O)N[C@@H](C)C(=O)NCc2c(F)cccc2F)no1`: the pIC50 in data set [2] is 4.70; in data set [3] it was below 4.00. The “inhibition (INH)” value in data set [2] and in data set [3] was “Dose-dependent effect” throughout.
`Cc1cc(C(=O)N[C@@H](CC(=O)N2CCC[C@@H]2c2ccccc2)C(=O)N[C@@H](C)C(=O)NCc2ccc(F)cc2F)no1`: in data set [2], the pIC50 was 5.10 and the “inhibition (INH)” value is recorded as “Dose-dependent effect”. Further, in data set [3], the pIC50 was below 4.00 and the “inhibition (INH)” value is on record as “Dose-dependent effect”.
`Cc1cc(C(=O)N[C@@H](CC(=O)N2CCC[C@@H]2c2ccccc2)C(=O)N[C@@H](C)c2ncc(-c3ccccc3F)[nH]2)no1`: the pIC50 in data set [2] and in data set [3] was below 4.00 in each case.
In the case of `Cc1cc(C(=O)N[C@@H](CC(=O)N2CCC[C@@H]2c2ccccc2)C(=O)N[C@@H](C)c2ncc(-c3ccccc3)[nH]2)no1`, the pIC50 in data set [2] and in data set [3] was below 4.00 each time.
Take `Cc1cc(C(=O)N[C@@H](CC(=O)N2CCC[C@@H]2c2ccccc2)C(=O)N[C@@H](C)c2ncc(-c3ccc(F)cc3F)[nH]2)no1`: the pIC50 in data set [2] and in data set [3] was below 4.00 in each case.
